In ChEMBL document CHEMBL2062460, “Disubstituted thiourea derivatives and their activity on CNS: synthesis and biological evaluation” (Eur J Med Chem, 2012):
Converted amounts (≈) assume the structure as drawn. The source made the active and inactive calls. No cut-off for these calls is given here.

What was measured:
[1] = test system: Bacillus subtilis; experiment: Antibacterial activity against Bacillus subtilis ATCC 6633 at 400 ug/disc after 18 hrs by disc diffusion method; type: functional; conditions: ATCC 6633, 18 h, read-out: DIZ
In short: (§1)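 Disc diffusion per CLSI on Mueller–Hinton II agar; 9 mm paper discs loaded from methanol or DMSO solutions to 400 µg per disc, dried; growth inhibition zone diameter read after 18 h at 35 °C.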

[2] = test system: Staphylococcus epidermidis; experiment: Antibacterial activity against Staphylococcus epidermidis ATCC 12228 at 400 ug/disc after 18 hrs by disc diffusion method; type: functional; conditions: ATCC 12228, 18 h, read-out: DIZ; in short: as §1
[3] = test system: Enterococcus hirae; experiment: Antibacterial activity against Enterococcus hirae ATCC 10541 at 400 ug/disc after 18 hrs by disc diffusion method; type: functional; in short: as §1
[4] = test system: Staphylococcus aureus; experiment: Antibacterial activity against Staphylococcus aureus ATCC 25923 at 400 ug/disc after 18 hrs by disc diffusion method; type: functional; in short: as §1
[5] = test system: Staphylococcus aureus; experiment: Antibacterial activity against Staphylococcus aureus ATCC 29213 at 400 ug/disc after 18 hrs by disc diffusion method; type: functional; conditions: ATCC 29213, 18 h, read-out: DIZ; in short: as §1
[6] = test system: Bacillus cereus; experiment: Antibacterial activity against Bacillus cereus ATCC 11778 at 400 ug/disc after 18 hrs by disc diffusion method; type: functional; conditions: ATCC 11778, 18 h, read-out: DIZ; in short: as §1
[7] = test system: Micrococcus luteus; experiment: Antibacterial activity against Micrococcus luteus ATCC 9341 at 400 ug/disc after 18 hrs by disc diffusion method; type: functional; conditions: ATCC 9341, 18 h, read-out: DIZ; in short: as §1
[8] = test system: Escherichia coli; experiment: Antibacterial activity against Escherichia coli ATCC 10538 at 400 ug/disc after 18 hrs by disc diffusion method; type: functional, organism-based; in short: as §1
[9] = test system: Proteus vulgaris; experiment: Antibacterial activity against Proteus vulgaris NCTC 4635 at 400 ug/disc after 18 hrs by disc diffusion method; type: functional, organism-based; in short: as §1
[10] = test system: Bordetella bronchiseptica; experiment: Antibacterial activity against Bordetella bronchiseptica ATCC 4617 at 400 ug/disc after 18 hrs by disc diffusion method; type: functional, organism-based; in short: as §1
[11] = test system: Candida albicans; experiment: Antifungal activity against Candida albicans ATCC 90028 at 400 ug/disc after 18 hrs by disc diffusion method; type: functional, organism-based
In short: (§2)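 Yeasts tested by disc diffusion (CLSI) on RPMI agar with 2% glucose; 9 mm paper discs bearing 400 µg compound from methanol or DMSO solution; inhibition zone diameter read after 18 h at 35 °C.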

[12] = test system: Candida parapsilosis; experiment: Antifungal activity against Candida parapsilosis ATCC 22019 at 400 ug/disc after 18 hrs by disc diffusion method; type: functional, organism-based; in short: as §2
[13] = test system: Staphylococcus aureus; experiment: Antibacterial activity against Staphylococcus aureus NCTC 4163 after 18 hrs by twofold serial agar dilution technique; type: functional; conditions: NCTC 4163, 18 h
In short: (§3)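 Twofold serial agar dilution on Mueller–Hinton II agar, following CLSI guidelines. Compounds were dissolved in methanol or DMSO and tested at final agar concentrations of 3.125–400 µg/mL. Final inoculum was 10^4 CFU/mL.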

[14] = test system: Staphylococcus aureus; experiment: Antibacterial activity against Staphylococcus aureus ATCC 25923 after 18 hrs by twofold serial agar dilution technique; type: functional; conditions: ATCC 25923, 18 h; in short: as §3
[15] = test system: Staphylococcus aureus; experiment: Antibacterial activity against Staphylococcus aureus ATCC 29213 after 18 hrs by twofold serial agar dilution technique; type: functional; conditions: ATCC 29213, 18 h; in short: as §3
[16] = test system: Staphylococcus epidermidis; experiment: Antibacterial activity against Staphylococcus epidermidis ATCC 12228 after 18 hrs by twofold serial agar dilution technique; type: functional; conditions: ATCC 12228, 18 h; in short: as §3
[17] = test system: Micrococcus luteus; experiment: Antibacterial activity against Micrococcus luteus ATCC 10240 after 18 hrs by twofold serial agar dilution technique; type: functional; conditions: ATCC 10240, 18 h
[18] = test system: Staphylococcus aureus; experiment: Antibacterial activity against methicillin-susceptible Staphylococcus aureus clinical isolate 256/08 after 18 hrs by twofold serial agar dilution technique; type: functional; conditions: clinical isolate 256/08, 18 h
In short: (§4)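 Clinical isolates came from patients in Warsaw Medical University Hospitals and were classed as methicillin-susceptible or -resistant. MIC was determined by twofold serial agar dilution on Mueller–Hinton II agar (CLSI), 3.125–400 µg/mL in agar, with compounds in methanol or DMSO. Inoculum was 10^4 CFU/mL and plates were read after 18 h at 35 °C.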

[19] = test system: Staphylococcus aureus; experiment: Antibacterial activity against methicillin-susceptible Staphylococcus aureus clinical isolate 261/08 after 18 hrs by twofold serial agar dilution technique; type: functional; conditions: clinical isolate 261/08, 18 h; in short: as §4
[20] = test system: Staphylococcus aureus; experiment: Antibacterial activity against methicillin-susceptible Staphylococcus aureus clinical isolate 268/08 after 18 hrs by twofold serial agar dilution technique; type: functional; conditions: clinical isolate 268/08, 18 h; in short: as §4
[21] = test system: Staphylococcus aureus; experiment: Antibacterial activity against methicillin-susceptible Staphylococcus aureus clinical isolate 338/08 after 18 hrs by twofold serial agar dilution technique; type: functional; conditions: clinical isolate 338/08, 18 h; in short: as §4
[22] = test system: Staphylococcus aureus; experiment: Antibacterial activity against methicillin-susceptible Staphylococcus aureus clinical isolate 339/09 after 18 hrs by twofold serial agar dilution technique; type: functional; conditions: clinical isolate 339/09, 18 h; in short: as §4
[23] = test system: Staphylococcus aureus; experiment: Antibacterial activity against methicillin-susceptible Staphylococcus aureus clinical isolate 367/09 after 18 hrs by twofold serial agar dilution technique; type: functional; conditions: clinical isolate 367/09, 18 h; in short: as §4
[24] = test system: Staphylococcus aureus; experiment: Antibacterial activity against methicillin-susceptible Staphylococcus aureus clinical isolate 369/09 after 18 hrs by twofold serial agar dilution technique; type: functional; conditions: clinical isolate 369/09, 18 h; in short: as §4
[25] = test system: Staphylococcus aureus; experiment: Antibacterial activity against methicillin-susceptible Staphylococcus aureus clinical isolate 372/09 after 18 hrs by twofold serial agar dilution technique; type: functional; conditions: clinical isolate 372/09, 18 h; in short: as §4
[26] = test system: Staphylococcus aureus; experiment: Antibacterial activity against methicillin-resistant Staphylococcus aureus clinical isolate 275/08 after 18 hrs by twofold serial agar dilution technique; type: functional; conditions: clinical isolate 275/08, 18 h; in short: as §4
[27] = test system: Staphylococcus aureus; experiment: Antibacterial activity against methicillin-resistant Staphylococcus aureus clinical isolate 277/08 after 18 hrs by twofold serial agar dilution technique; type: functional; conditions: clinical isolate 277/08, 18 h; in short: as §4
[28] = test system: Staphylococcus aureus; experiment: Antibacterial activity against methicillin-resistant Staphylococcus aureus clinical isolate 306/08 after 18 hrs by twofold serial agar dilution technique; type: functional; conditions: clinical isolate 306/08, 18 h; in short: as §4
[29] = test system: Staphylococcus aureus; experiment: Antibacterial activity against methicillin-resistant Staphylococcus aureus clinical isolate 309/08 after 18 hrs by twofold serial agar dilution technique; type: functional; conditions: clinical isolate 309/08, 18 h; in short: as §4
[30] = test system: Staphylococcus aureus; experiment: Antibacterial activity against methicillin-resistant Staphylococcus aureus clinical isolate 356/09 after 18 hrs by twofold serial agar dilution technique; type: functional; conditions: clinical isolate 356/09, 18 h; in short: as §4
[31] = test system: Staphylococcus aureus; experiment: Antibacterial activity against methicillin-resistant Staphylococcus aureus clinical isolate 376/09 after 18 hrs by twofold serial agar dilution technique; type: functional; conditions: clinical isolate 376/09, 18 h; in short: as §4
[32] = test system: Staphylococcus epidermidis; experiment: Antibacterial activity against methicillin-resistant Staphylococcus epidermidis clinical isolate 311/08 after 18 hrs by twofold serial agar dilution technique; type: functional; conditions: clinical isolate 311/08, 18 h; in short: as §4
[33] = test system: Staphylococcus epidermidis; experiment: Antibacterial activity against methicillin-resistant Staphylococcus epidermidis clinical isolate 315/08 after 18 hrs by twofold serial agar dilution technique; type: functional; conditions: clinical isolate 315/08, 18 h; in short: as §4
[34] = test system: Staphylococcus epidermidis; experiment: Antibacterial activity against methicillin-resistant Staphylococcus epidermidis clinical isolate 316/08 after 18 hrs by twofold serial agar dilution technique; type: functional; conditions: clinical isolate 316/08, 18 h; in short: as §4
[35] = test system: Staphylococcus epidermidis; experiment: Antibacterial activity against methicillin-resistant Staphylococcus epidermidis clinical isolate 340/09 after 18 hrs by twofold serial agar dilution technique; type: functional; conditions: clinical isolate 340/09, 18 h; in short: as §4
[36] = Cytotoxicity against human MT4 cells after 96 hrs by MTT assay; type: cell-based

For S=C(Nc1ccccc1)Nc1nc[nH]n1, the zone of inhibition at 400 µg/disc [1] was 16 mm, the zone of inhibition at 400 µg/disc [2] was 12 mm and the “diameter of the inhibition zone (DIZ)” value [3] was “inactive”. For the same compound, the “diameter of the inhibition zone (DIZ)” value [4] was “inactive”, the zone of inhibition at 400 µg/disc [5] was 11 mm and the zone of inhibition at 400 µg/disc [6] was 12 mm. The zone of inhibition at 400 µg/disc [7] was 14 mm, the “diameter of the inhibition zone (DIZ)” value [8] was “inactive” and the “diameter of the inhibition zone (DIZ)” value [9] was “inactive”. The “diameter of the inhibition zone (DIZ)” value [10] was “inactive”, the “diameter of the inhibition zone (DIZ)” value [11] was “inactive” and the “diameter of the inhibition zone (DIZ)” value [12] was “inactive”. For the same compound, the MIC [13] was 100 µg/mL (≈ 456 µM), the MIC [14] was 100 µg/mL (≈ 456 µM) and the MIC [15] was 100 µg/mL (≈ 456 µM). It also gave an MIC [16] of 50 µg/mL (≈ 228 µM), an MIC [17] of 50 µg/mL (≈ 228 µM) and an MIC [18] of 50 µg/mL (≈ 228 µM). For the same compound, the MIC [19] was 50 µg/mL (≈ 228 µM), the MIC [20] was 50 µg/mL (≈ 228 µM) and the MIC [21] was 50 µg/mL (≈ 228 µM). The MIC [22] was 50 µg/mL (≈ 228 µM), the MIC [23] was 50 µg/mL (≈ 228 µM) and the MIC [24] was 50 µg/mL (≈ 228 µM). For the same compound, the MIC [25] was 50 µg/mL (≈ 228 µM), the MIC [26] was 100 µg/mL (≈ 456 µM) and the MIC [27] was 50 µg/mL (≈ 228 µM). The MIC [28] was 50 µg/mL (≈ 228 µM), the MIC [29] was 50 µg/mL (≈ 228 µM) and the MIC [30] was 50 µg/mL (≈ 228 µM). For the same compound, the MIC [31] was 50 µg/mL (≈ 228 µM), the MIC [32] was 100 µg/mL (≈ 456 µM) and the MIC [33] was 100 µg/mL (≈ 456 µM). For the same compound, the MIC [34] was 100 µg/mL (≈ 456 µM), the MIC [35] was 50 µg/mL (≈ 228 µM) and the CC50 at 96 h [36] was > 100 µM.
